Values after ≈ are worked out from the molar mass of the structure shown.
Columns and labels:
Format in all cases: functional
[1] = tested on: Mycobacterium tuberculosis variant bovis BCG; assay: Antimicrobial activity against Mycobacterium bovis BCG ML1062 carrying transposon IS1096::Km inserted at -18bp of pks11 gene by microplate Alamar blue assay
Procedure, shortened: (§1)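 Whole-cell M. bovis BCG (Institut Pasteur) MABA; mutants carried IS1096::Km insertions. Growth was in Middlebrook 7H9 with 0.2% glycerol, 0.05% Tween 80 and 10% OADC. Final drug ranges: ampicillin 62.5–2,000 μg/ml, vancomycin 1.25–40 μg/ml, streptomycin 0.25–8 μg/ml, chloramphenicol 4–128 μg/ml, tetracycline 0.5–16 μg/ml. MIC was the lowest concentration cutting viability ≥90%, read by fluorescence (ex 530/em 590 nm, room temperature).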

[2] = tested on: Mycobacterium tuberculosis variant bovis BCG; assay: Antimicrobial activity against Mycobacterium bovis BCG ML1060 carrying transposon IS1096::Km inserted at -206bp of fadD25/mmpL12 gene by microplate Alamar blue assay; procedure, shortened: as §1
[3] = tested on: Mycobacterium tuberculosis variant bovis BCG; assay: Antimicrobial activity against Mycobacterium bovis BCG ML1065 carrying transposon IS1096::Km inserted at +96bp of bcg0061 gene by microplate Alamar blue assay; procedure, shortened: as §1
[4] = tested on: Mycolicibacterium smegmatis; assay: Antimicrobial activity against Mycobacterium smegmatis overexpressing rv0194 gene by microplate Alamar blue assay
Procedure, shortened: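 M. smegmatis SMR5 carried either control plasmid pMS2 or rv0194 expression vector pML655. Cells were grown at 37°C in Middlebrook 7H9 with 0.2% glycerol and 0.05% Tween 80, then tested by microplate Alamar blue assay. MIC was the lowest antibiotic concentration reducing culture viability by ≥90%, read by fluorescence (ex 530/em 590 nm, room temperature).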

[5] = tested on: Mycobacterium tuberculosis variant bovis BCG; assay: Antimicrobial activity against Mycobacterium bovis BCG ML1075 carrying transposon IS1096::Km inserted at +899bp of gca gene by microplate Alamar blue assay; procedure, shortened: as §1
[6] = tested on: Mycobacterium tuberculosis variant bovis BCG; assay: Antimicrobial activity against Mycobacterium bovis BCG ML1050 carrying transposon IS1096::Km inserted at +41bp of bcg2827 gene by microplate Alamar blue assay; procedure, shortened: as §1
[7] = tested on: Mycobacterium tuberculosis variant bovis BCG; assay: Antimicrobial activity against Mycobacterium bovis BCG ML1036 carrying transposon IS1096::Km inserted at +277bp of agpS gene by microplate Alamar blue assay; procedure, shortened: as §1
[8] = tested on: Mycobacterium tuberculosis variant bovis BCG; assay: Antimicrobial activity against Mycobacterium bovis BCG ML1052 carrying transposon IS1096::Km inserted at +78bp of bcg2824 gene by microplate Alamar blue assay; procedure, shortened: as §1
[9] = tested on: Mycobacterium tuberculosis variant bovis BCG; assay: Antimicrobial activity against Mycobacterium bovis BCG ML1010 carrying transposon IS1096::Km inserted at +43bp of ppe gene by microplate Alamar blue assay; procedure, shortened: as §1
[10] = tested on: Mycobacterium tuberculosis variant bovis BCG; assay: Antimicrobial activity against Mycobacterium bovis BCG ML1061 carrying transposon IS1096::Km inserted at +19bp of lppA gene by microplate Alamar blue assay; procedure, shortened: as §1
[11] = tested on: Mycobacterium tuberculosis variant bovis BCG; assay: Antimicrobial activity against Mycobacterium bovis BCG ML1044 carrying transposon IS1096::Km inserted at -178bp of ppe33b gene by microplate Alamar blue assay; procedure, shortened: as §1
[12] = tested on: Mycolicibacterium smegmatis; assay: Resistance factor, ratio of MIC for Mycobacterium smegmatis overexpressing rv0194 gene to MIC for wild-type Mycobacterium smegmatis SMR5
Procedure, shortened: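 Resistance factor is the MABA MIC for M. smegmatis expressing rv0194 divided by the MIC for wild-type SMR5. MIC was the lowest concentration giving ≥90% viability reduction by fluorescence (ex 530/em 590 nm).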

[13] = tested on: Mycobacterium tuberculosis variant bovis BCG; assay: Antimicrobial activity against Mycobacterium bovis BCG ML1007 carrying transposon IS1096::Km inserted at +988bp of ppe53 gene by microplate Alamar blue assay; procedure, shortened: as §1
[14] = tested on: Mycobacterium tuberculosis variant bovis BCG; assay: Antimicrobial activity against Mycobacterium bovis BCG ML1058 carrying transposon IS1096::Km inserted at +320bp of lprR gene by microplate Alamar blue assay; procedure, shortened: as §1
[15] = tested on: Mycobacterium tuberculosis variant bovis BCG; assay: Antimicrobial activity against Mycobacterium bovis BCG ML1006 carrying transposon IS1096::Km inserted at +720bp of bcg3787 gene by microplate Alamar blue assay; procedure, shortened: as §1
[16] = tested on: Mycobacterium tuberculosis variant bovis BCG; assay: Antimicrobial activity against Mycobacterium bovis BCG ML1012 carrying transposon IS1096::Km inserted at +1255bp of bcg3960c gene by microplate Alamar blue assay; procedure, shortened: as §1
[17] = tested on: Mycobacterium tuberculosis variant bovis BCG; assay: Antimicrobial activity against Mycobacterium bovis BCG ML1041 carrying transposon IS1096::Km inserted at +1707bp of ppe24 gene by microplate Alamar blue assay; procedure, shortened: as §1
[18] = tested on: Mycobacterium tuberculosis variant bovis BCG; assay: Antimicrobial activity against Mycobacterium bovis BCG ML1053 carrying transposon IS1096::Km inserted at +271bp of bcg2326c gene by microplate Alamar blue assay; procedure, shortened: as §1
[19] = tested on: Mycobacterium tuberculosis variant bovis BCG; assay: Antimicrobial activity against Mycobacterium bovis BCG ML1042 carrying transposon IS1096::Km inserted at -509bp of bcg2123c/pe22 gene by microplate Alamar blue assay; procedure, shortened: as §1
[20] = tested on: Mycobacterium tuberculosis variant bovis BCG; assay: Antimicrobial activity against Mycobacterium bovis BCG ML1064 carrying transposon IS1096::Km inserted at +569bp of lppB gene by microplate Alamar blue assay; procedure, shortened: as §1
[21] = tested on: Mycobacterium tuberculosis variant bovis BCG; assay: Antimicrobial activity against Mycobacterium bovis BCG ML1051 carrying transposon IS1096::Km inserted at -420bp of bcg2965 gene by microplate Alamar blue assay; procedure, shortened: as §1
[22] = tested on: Mycobacterium tuberculosis variant bovis BCG; assay: Antimicrobial activity against Mycobacterium bovis BCG ML1013 carrying transposon IS1096::Km inserted at +923bp of cpsY gene by microplate Alamar blue assay; procedure, shortened: as §1
[23] = tested on: Mycobacterium tuberculosis variant bovis BCG; assay: Antimicrobial activity against Mycobacterium bovis BCG ML1046 carrying transposon IS1096::Km inserted at +33bp of bcg2743 gene by microplate Alamar blue assay; procedure, shortened: as §1
[24] = tested on: Mycobacterium tuberculosis variant bovis BCG; assay: Antimicrobial activity against Mycobacterium bovis BCG ML1037 carrying transposon IS1096::Km inserted at +1765bp of bcg3693 gene by microplate Alamar blue assay; procedure, shortened: as §1
[25] = tested on: Mycobacterium tuberculosis variant bovis BCG; assay: Antimicrobial activity against Mycobacterium bovis BCG ML1029 carrying transposon IS1096::Km inserted at +524bp of bcg2734c gene by microplate Alamar blue assay; procedure, shortened: as §1
[26] = tested on: Mycobacterium tuberculosis variant bovis BCG; assay: Antimicrobial activity against Mycobacterium bovis BCG ML1048 carrying transposon IS1096::Km inserted at +519bp of bcg1567c gene by microplate Alamar blue assay; procedure, shortened: as §1
[27] = tested on: Mycobacterium tuberculosis variant bovis BCG; assay: Antimicrobial activity against Mycobacterium bovis BCG ML1025 carrying transposon IS1096::Km inserted at +435bp of bcg3145 gene by microplate Alamar blue assay; procedure, shortened: as §1
[28] = tested on: Mycobacterium tuberculosis variant bovis BCG; assay: Antimicrobial activity against Mycobacterium bovis BCG ML1034 carrying transposon IS1096::Km inserted at -54bp of bcg0231 gene by microplate Alamar blue assay; procedure, shortened: as §1
[29] = tested on: Mycobacterium tuberculosis variant bovis BCG; assay: Antimicrobial activity against Mycobacterium bovis BCG ML1009 carrying transposon IS1096::Km inserted at +368bp of cyp121 gene by microplate Alamar blue assay; procedure, shortened: as §1
[30] = tested on: Mycobacterium tuberculosis variant bovis BCG; assay: Antimicrobial activity against Mycobacterium bovis BCG ML1047 carrying transposon IS1096::Km inserted at +544bp of fadD23 gene by microplate Alamar blue assay; procedure, shortened: as §1
[31] = tested on: Mycobacterium tuberculosis variant bovis BCG; assay: Antimicrobial activity against Mycobacterium bovis BCG ML1069 carrying transposon IS1096::Km inserted at +205bp of gmhA gene by microplate Alamar blue assay; procedure, shortened: as §1
[32] = tested on: Mycobacterium tuberculosis variant bovis BCG; assay: Antimicrobial activity against Mycobacterium bovis BCG ML1034 by microplate Alamar blue assay; procedure, shortened: as §1
[33] = tested on: Mycobacterium tuberculosis variant bovis BCG; assay: Antimicrobial activity against Mycobacterium bovis BCG ML1040 carrying transposon IS1096::Km inserted at +1930bp of papA2 gene by microplate Alamar blue assay; procedure, shortened: as §1
[34] = tested on: Mycobacterium tuberculosis variant bovis BCG; assay: Antimicrobial activity against Mycobacterium bovis BCG ML1030 carrying transposon IS1096::Km inserted at +849bp of bcg1988c gene by microplate Alamar blue assay; procedure, shortened: as §1
[35] = tested on: Mycobacterium tuberculosis variant bovis BCG; assay: Antimicrobial activity against Mycobacterium bovis BCG ML1038 carrying transposon IS1096::Km inserted at +78bp of bcg2735 gene by microplate Alamar blue assay; procedure, shortened: as §1

SMILES: CC1(C)S[C@@H]2[C@H](NC(=O)[C@H](N)c3ccccc3)C(=O)N2[C@H]1C(=O)O [AMPICILLIN]
- MIC [1]: > 2000 µg/mL
- MIC [2]: 250 µg/mL (≈ 715 µM)
- MIC [3]: > 2000 µg/mL
- MIC [4]: 250 µg/mL (≈ 715 µM)
- MIC [5]: 2000 µg/mL (≈ 5720 µM)
- MIC [6]: 2000 µg/mL (≈ 5720 µM)
- MIC [7]: 250 µg/mL (≈ 715 µM)
- MIC [8]: > 500 µg/mL
- MIC [9]: 500 µg/mL (≈ 1430 µM)
- MIC [10]: > 2000 µg/mL
- MIC [11]: 250 µg/mL (≈ 715 µM)
- Ratio [12]: 2
- MIC [13]: 2000 µg/mL (≈ 5720 µM)
- MIC [14]: 2000 µg/mL (≈ 5720 µM)
- MIC [15]: 2000 µg/mL (≈ 5720 µM)
- MIC [16]: > 2000 µg/mL
- MIC [17]: > 2000 µg/mL
- MIC [18]: 2000 µg/mL (≈ 5720 µM)
- MIC [19]: 500 µg/mL (≈ 1430 µM)
- MIC [20]: 2000 µg/mL (≈ 5720 µM)
- MIC [21]: > 500 µg/mL
- MIC [22]: 2000 µg/mL (≈ 5720 µM)
- MIC [23]: 500 µg/mL (≈ 1430 µM)
- MIC [24]: 250 µg/mL (≈ 715 µM)
- MIC [25]: > 2000 µg/mL
- MIC [26]: 250 µg/mL (≈ 715 µM)
- MIC [27]: 250 µg/mL (≈ 715 µM)
- MIC [28]: 2000 µg/mL (≈ 5720 µM)
- MIC [29]: 2000 µg/mL (≈ 5720 µM)
- MIC [30]: 2000 µg/mL (≈ 5720 µM)
- MIC [31]: 2000 µg/mL (≈ 5720 µM)
- MIC [32]: 2000 µg/mL (≈ 5720 µM)
- MIC [33]: 2000 µg/mL (≈ 5720 µM)
- MIC [34]: 2000 µg/mL (≈ 5720 µM)
- MIC [35]: 2000 µg/mL (≈ 5720 µM)

SMILES: O=C(N[C@H](CO)[C@H](O)c1ccc([N+](=O)[O-])cc1)C(Cl)Cl [CHLORAMPHENICOL]
- MIC [4]: 32 µg/mL (≈ 99 µM)
- Ratio [12]: 1
- MIC [32]: 512 µg/mL (≈ 1580 µM)

SMILES: CC[C@H]1OC(=O)[C@H](C)[C@@H](O[C@H]2C[C@@](C)(OC)[C@@H](O)[C@H](C)O2)[C@H](C)[C@@H](O[C@@H]2O[C@H](C)C[C@H](N(C)C)[C@H]2O)[C@](C)(O)C[C@@H](C)C(=O)[C@H](C)[C@@H](O)[C@]1(C)O [ERYTHROMYCIN]
- MIC [4]: 10 µg/mL (≈ 13.6 µM)
- Ratio [12]: 4

SMILES: CO[C@@H]1[C@@H](OC(N)=O)[C@@H](O)[C@H](Oc2ccc3c(O)c(NC(=O)c4ccc(O)c(CC=C(C)C)c4)c(=O)oc3c2C)OC1(C)C [NOVOBIOCIN]
- MIC [4]: 8 µg/mL (≈ 13.1 µM)
- Ratio [12]: 2

SMILES: CN[C@@H]1[C@H](O[C@H]2[C@H](O[C@H]3[C@H](O)[C@@H](O)[C@H](N=C(N)N)[C@@H](O)[C@@H]3N=C(N)N)O[C@@H](C)[C@]2(O)C=O)O[C@@H](CO)[C@H](O)[C@H]1O [STREPTOMYCIN]
- MIC [32]: 16 µg/mL (≈ 27.5 µM)

SMILES: CN(C)[C@@H]1C(O)=C(C(N)=O)C(=O)[C@@]2(O)C(O)=C3C(=O)c4c(O)cccc4[C@@](C)(O)[C@H]3C[C@@H]12 [TETRACYCLINE]
- MIC [4]: 0.3 µg/mL (≈ 0.675 µM)
- Ratio [12]: 1
- MIC [32]: > 16 µg/mL

SMILES: CN[C@H](CC(C)C)C(=O)N[C@H]1C(=O)N[C@@H](CC(N)=O)C(=O)N[C@H]2C(=O)N[C@H]3C(=O)N[C@H](C(=O)N[C@H](C(=O)O)c4cc(O)cc(O)c4-c4cc3ccc4O)[C@H](O)c3ccc(c(Cl)c3)Oc3cc2cc(c3O[C@@H]2O[C@H](CO)[C@@H](O)[C@H](O)[C@H]2O[C@H]2C[C@](C)(N)[C@H](O)[C@H](C)O2)Oc2ccc(cc2Cl)[C@H]1O [VANCOMYCIN]
- MIC [4]: 2.5 µg/mL (≈ 1.73 µM)
- Ratio [12]: 2
- MIC [32]: 20 µg/mL (≈ 13.8 µM)

Source: ChEMBL document CHEMBL1275448, “Identification of a novel multidrug efflux pump of Mycobacterium tuberculosis” (2008)
